Measured values reported in ChEMBL document CHEMBL3400039, “Design, synthesis and in vitro cell-based evaluation of the anti-cancer activities of hispolon analogs” (Bioorg Med Chem, 2015).
The source made the active and inactive calls. The calls are words filed in the database; no cut-off is given here.

Tests used:
[1] = Cytotoxicity against human PC3 cells after 72 hrs by MTT assay; format: functional, cell-based; settings: PC-3, 72 h
Outline: (§1)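 Cells kept as adherent monolayers in DMEM with 10% FBS, 37°C, 5% CO2. Trypsin-harvested, seeded at 5 × 10^3 cells/well, then exposed to compound at 0.1 to 100 µM for 72 h. MTT (4 mg/ml) added for 4 h, formazan dissolved in DMSO, absorbance read at 570 nm. At least three experiments, each in triplicate; mean±SD.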

[2] = test system: DU-145; assay: Cytotoxicity against human DU145 cells after 72 hrs by MTT assay; format: functional, cell-based; settings: DU-145, 72 h; outline: as §1
[3] = Cytotoxicity against human HCT116 cells after 72 hrs by MTT assay; format: functional, cell-based; settings: HCT-116, 72 h; outline: as §1
[4] = Cytotoxicity against human S1 cells after 72 hrs by MTT assay; format: functional, cell-based; settings: S1, 72 h; outline: as §1
[5] = test system: MDA-MB-231; assay: Cytotoxicity against human MDA-MB-231 cells after 72 hrs by MTT assay; format: functional, cell-based; settings: MDA-MB-231, 72 h; outline: as §1
[6] = test system: MDCK; assay: Cytotoxicity against MDCK cells after 72 hrs by MTT assay; format: cell-based; settings: Canis lupus familiaris; outline: as §1
[7] = Cytotoxicity against mouse NIH/3T3 cells after 72 hrs by MTT assay; format: cell-based; settings: NIH3T3, 72 h; outline: as §1
[8] = test system: HEK293; assay: Cytotoxicity against HEK293 cells expressing pcDNA3.1 after 72 hrs by MTT assay; format: cell-based; settings: Homo sapiens, HEK293, 72 h; outline: as §1
[9] = test system: HEK293; assay: Cytotoxicity against HEK293 cells expressing ABCB1 after 72 hrs by MTT assay; format: functional, cell-based; settings: Homo sapiens, HEK293, 72 h; outline: as §1
[10] = test system: HEK293; assay: Resistance index, ratio of IC50 for HEK293 cells expressing ABCB1 to IC50 for HEK293 cells expressing pcDNA3.1; set-up: species or system Homo sapiens
Outline: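 Fold resistance is the IC50 in P-glycoprotein-overexpressing HEK293/ABCB1 cells divided by the IC50 in empty-vector HEK293/pcDNA3.1 cells. IC50s from the 72 h MTT assay; paclitaxel was the positive-control ABCB1 substrate.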

[11] = test system: PC-3; assay: Cytotoxicity against human PC3 cells at 100 uM after 72 hrs by MTT assay; format: functional, cell-based; outline: as §1
[12] = test system: DU-145; assay: Cytotoxicity against human DU145 cells at 100 uM after 72 hrs by MTT assay; format: functional, cell-based; outline: as §1
[13] = test system: HCT-116; assay: Cytotoxicity against human HCT116 cells at 100 uM after 72 hrs by MTT assay; format: functional, cell-based; outline: as §1
[14] = test system: S1; assay: Cytotoxicity against human S1 cells at 100 uM after 72 hrs by MTT assay; format: functional, cell-based; outline: as §1
[15] = test system: MCF7; assay: Cytotoxicity against human MCF7 cells at 100 uM after 72 hrs by MTT assay; format: functional, cell-based; outline: as §1
[16] = test system: MDA-MB-231; assay: Cytotoxicity against human MDA-MB-231 cells at 100 uM after 72 hrs by MTT assay; format: functional, cell-based; outline: as §1
[17] = test system: MDCK; assay: Cytotoxicity against MDCK cells at 100 uM after 72 hrs by MTT assay; format: cell-based, Canis lupus familiaris; settings: dog; outline: as §1
[18] = Cytotoxicity against mouse NIH/3T3 cells at 100 uM after 72 hrs by MTT assay; format: cell-based; settings: nih3t3, 72 h; outline: as §1
[19] = test system: HEK293; assay: Cytotoxicity against HEK293 cells expressing pcDNA3.1 at 100 uM after 72 hrs by MTT assay; format: cell-based; settings: human, hek293, 72 h; outline: as §1
[20] = test system: MCF7; assay: Cytotoxicity against human MCF7 cells after 72 hrs by MTT assay; format: functional, cell-based; settings: MCF7, 72 h; outline: as §1

COc1cc(/C=C/c2cc(C)no2)ccc1O
IC50 [1]: 20.9 µM | IC50 [2]: 28.9 µM | IC50 [3]: 33.4 µM | IC50 [4]: 50.5 µM | IC50 [5]: 34.6 µM | IC50 [6]: 29.8 µM | IC50 [7]: > 100 µM | IC50 [8]: 36.2 µM | IC50 [9]: 41.3 µM | Ratio IC50 [10]: 1.1

COc1ccc(CCC(=O)CC(C)=O)cc1OC
Activity [11]: inactive | Activity [12]: inactive | Activity [13]: inactive | Activity [14]: inactive | Activity [15]: inactive | Activity [16]: inactive | Activity [17]: Non-toxic | Activity [18]: Non-toxic | Activity [19]: Non-toxic

CC(=O)O[C@H]1C(=O)[C@@]2(C)[C@H]([C@H](OC(=O)c3ccccc3)[C@]3(O)C[C@H](OC(=O)[C@H](O)[C@@H](NC(=O)c4ccccc4)c4ccccc4)C(C)=C1C3(C)C)[C@]1(OC(C)=O)CO[C@@H]1C[C@@H]2O [PACLITAXEL]
IC50 [8]: 0.04 µM | IC50 [9]: 0.36 µM | Ratio IC50 [10]: 9

COc1ccc(/C=C/C(=O)CC(C)=O)cc1
IC50 [1]: 15.8 µM | IC50 [2]: 9.1 µM | IC50 [3]: 11.9 µM | IC50 [4]: 44.6 µM | IC50 [5]: 25 µM | IC50 [6]: 41.6 µM | IC50 [7]: 48.2 µM | IC50 [8]: 18.7 µM | IC50 [9]: 16.3 µM | Ratio IC50 [10]: 0.9

COc1ccc(CCC(=O)CC(C)=O)cc1
Activity [11]: inactive | Activity [12]: inactive | Activity [13]: inactive | Activity [14]: inactive | Activity [15]: inactive | Activity [16]: inactive | Activity [17]: Non-toxic | Activity [18]: Non-toxic | Activity [19]: Non-toxic

COc1ccc(CCc2cc(C)no2)cc1OC
Activity [11]: inactive | Activity [12]: inactive | Activity [13]: inactive | Activity [14]: inactive | Activity [15]: inactive | Activity [16]: inactive | Activity [17]: Non-toxic | Activity [18]: Non-toxic | Activity [19]: Non-toxic

COc1ccc(/C=C/c2cc(C)n[nH]2)cc1OC
IC50 [1]: 12.6 µM | IC50 [2]: 18.5 µM | IC50 [3]: 51.3 µM | IC50 [4]: 22.4 µM | IC50 [5]: 38.8 µM | IC50 [6]: 54.1 µM | IC50 [7]: 68.4 µM | IC50 [9]: 33.2 µM | Ratio IC50 [10]: 1.4

COc1cc(/C=C/c2cc(C)[nH]n2)ccc1O
IC50 [1]: 16.5 µM | IC50 [2]: 32.2 µM | IC50 [3]: 78.8 µM | IC50 [4]: 29.4 µM | IC50 [5]: 67 µM | IC50 [6]: 35.4 µM | IC50 [7]: 66.3 µM | IC50 [8]: 47.7 µM | IC50 [9]: 45.2 µM | Ratio IC50 [10]: 0.9

COc1ccc(CCc2cc(C)n[nH]2)cc1
Activity [11]: inactive | Activity [12]: inactive | Activity [13]: inactive | Activity [14]: inactive | Activity [15]: inactive | Activity [16]: inactive | Activity [17]: Non-toxic | Activity [18]: Non-toxic | Activity [19]: Non-toxic

COc1ccc(/C=C/c2cc(C)no2)cc1
IC50 [1]: > 100 µM | IC50 [2]: > 100 µM | IC50 [3]: 22.4 µM | IC50 [4]: 76.4 µM | IC50 [20]: > 100 µM | IC50 [6]: 70.2 µM | IC50 [7]: > 100 µM | IC50 [8]: 58.3 µM | IC50 [9]: 66.3 µM | Ratio IC50 [10]: 1.1

Cc1cc(/C=C/c2ccc(O)cc2)on1
IC50 [1]: 50.2 µM | IC50 [2]: 67.2 µM | IC50 [3]: 67.9 µM | IC50 [4]: 44.2 µM | IC50 [5]: 55.5 µM | IC50 [6]: 58.3 µM | IC50 [7]: 88.5 µM | Ratio IC50 [10]: 1

COc1ccc(CCc2cc(C)no2)cc1
Activity [11]: inactive | Activity [12]: inactive | Activity [13]: inactive | Activity [14]: inactive | Activity [15]: inactive | Activity [16]: inactive | Activity [17]: Non-toxic | Activity [18]: Non-toxic | Activity [19]: Non-toxic

Cc1cc(CCc2ccc(O)cc2)on1
Activity [11]: inactive | Activity [12]: inactive | Activity [13]: inactive | Activity [14]: inactive | Activity [15]: inactive | Activity [16]: inactive | Activity [17]: Non-toxic | Activity [18]: Non-toxic | Activity [19]: Non-toxic

COc1ccc(/C=C/c2cc(C)n[nH]2)cc1
IC50 [1]: 8.9 µM | IC50 [3]: 9.4 µM | IC50 [4]: 8.4 µM | IC50 [20]: 9.7 µM | IC50 [5]: 10.7 µM | IC50 [7]: 19.9 µM | IC50 [8]: 12.9 µM | IC50 [9]: 16.5 µM | Ratio IC50 [10]: 1.3

Cc1cc(/C=C/c2ccc(O)cc2)[nH]n1
IC50 [1]: 48.1 µM | IC50 [3]: 38.8 µM | IC50 [4]: 32.9 µM | IC50 [5]: 23.2 µM | IC50 [6]: 80 µM | IC50 [7]: 59.2 µM | IC50 [8]: 77.4 µM | IC50 [9]: 68.9 µM | Ratio IC50 [10]: 0.9

COc1ccc(/C=C/c2cc(C)no2)cc1OC
IC50 [1]: > 100 µM | IC50 [2]: > 100 µM | IC50 [3]: 87.4 µM | IC50 [4]: > 100 µM | IC50 [20]: > 100 µM | IC50 [6]: 44.7 µM | IC50 [7]: 93.2 µM | IC50 [8]: 63.2 µM | IC50 [9]: 77.8 µM | Ratio IC50 [10]: 1.2

Cc1cc(/C=C/c2ccc(O)c(O)c2)[nH]n1
IC50 [1]: 23.2 µM | IC50 [2]: 33.1 µM | IC50 [4]: 55.3 µM | IC50 [6]: > 100 µM | IC50 [7]: 88.4 µM | IC50 [8]: 29.7 µM | IC50 [9]: 39.4 µM | Ratio IC50 [10]: 1.3

COc1cc(CCc2cc(C)n[nH]2)ccc1O
Activity [11]: inactive | Activity [12]: inactive | Activity [13]: inactive | Activity [14]: inactive | Activity [15]: inactive | Activity [16]: inactive | Activity [17]: Non-toxic | Activity [18]: Non-toxic | Activity [19]: Non-toxic

COc1ccc(CCc2cc(C)n[nH]2)cc1OC
Activity [11]: inactive | Activity [12]: inactive | Activity [13]: inactive | Activity [14]: inactive | Activity [15]: inactive | Activity [16]: inactive | Activity [17]: Non-toxic | Activity [18]: Non-toxic | Activity [19]: Non-toxic

CC(=O)CC(=O)/C=C/c1ccc(O)cc1
IC50 [1]: 20.2 µM | IC50 [2]: 8.8 µM | IC50 [3]: 36.5 µM | IC50 [4]: 10.6 µM | IC50 [5]: 6.8 µM | IC50 [6]: 30.6 µM | IC50 [7]: 18.9 µM | IC50 [9]: 11.6 µM | Ratio IC50 [10]: 1.1

Cc1cc(/C=C/c2ccc(O)c(O)c2)on1
IC50 [1]: 3.3 µM | IC50 [2]: 10.5 µM | IC50 [3]: 5.3 µM | IC50 [4]: 7.9 µM | IC50 [20]: 6.3 µM | IC50 [5]: 8.9 µM | IC50 [7]: 26.2 µM | IC50 [8]: 13 µM | IC50 [9]: 11.8 µM | Ratio IC50 [10]: 0.9

CC(=O)CC(=O)CCc1ccc(O)cc1
Activity [11]: inactive | Activity [12]: inactive | Activity [13]: inactive | Activity [14]: inactive | Activity [15]: inactive | Activity [16]: inactive | Activity [17]: Non-toxic | Activity [18]: Non-toxic | Activity [19]: Non-toxic

Cc1cc(CCc2ccc(O)cc2)[nH]n1
Activity [11]: inactive | Activity [12]: inactive | Activity [13]: inactive | Activity [14]: inactive | Activity [15]: inactive | Activity [16]: inactive | Activity [17]: Non-toxic | Activity [18]: Non-toxic | Activity [19]: Non-toxic

COc1cc(CCc2cc(C)no2)ccc1O
Activity [11]: inactive | Activity [12]: inactive | Activity [13]: inactive | Activity [14]: inactive | Activity [15]: inactive | Activity [16]: inactive | Activity [17]: Non-toxic | Activity [18]: Non-toxic | Activity [19]: Non-toxic
